The results in this text go back to PubChem BioAssay.

The source made the active and inactive calls.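 The calls were made as follows, unless noted: active = Her2 level under about 52% in both replicate screens, with viability over 70% of control (limit read from the data); inconclusive = Her2 under the limit in one screen only, or viability under 70%; inactive = Her2 level above the set limit.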

Experiment [1] is described as follows: reducers of endogenous Her2 protein level, primary screen, SKBR3 breast tumor cells, AlphaScreen, ATP viability (AID 461).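 As to Her2 level: lower value means less Her2 protein in the cells.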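 As to viability: percent of carrier control wells set as 100% viability.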 Particulars: 18-24 h, measured here: SKBR3 viability, ATP luminescence, at 10 µM. Background: Bead proximity is the source of the signal in Alpha formats.
Experiment [2] addresses Receptor tyrosine-protein kinase erbB-2 (Homo sapiens) (UniProt P04626). The experiment is described as above. Particulars: 18-24 h, at 10 µM, stronger effect = lower value.
Experiment [3] can be described thus: SK-BR-3 cell growth inhibitors, pilot screen, 24 h, human (AID 572;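 active = viability at or below 10% of carrier control in both of two separate runs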;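 also: compound exposure lasted between 18 and 24 h rather than exactly 24 h; 100% = carrier-treated control wells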). To be noted: SK-BR-3 viability, CellTiter-Glo luminescence, at 10 µM, stronger effect = lower value.
A short description of experiment [4]: HUVEC growth inhibition – cell-based, human, primary screen (AID 575;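 active = viability at or below 30% in both replicate assays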;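 also: 100% = median of untreated cell wells with 0.1% DMSO on each plate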). To be noted: HUVEC proliferation, CellTiter-Glo luminescence, 72 h; at 10 µM; stronger effect = lower value. In outline:
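Test system: HUVEC primary cells. Quantity: 1250 endothelial cells in each well. Dosing: single-point 10 µM, DMSO 0.1% final. Incubation: 72 h treatment at 37 °C. Measured by: CTG luminescence. Control set: DMSO cell controls and MePR drug controls. Plate: collagen-coated 384-well format.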

Experiment [5] can be described thus: growth inhibitors of H69AR lung tumor, primary screen, human, duplicate replicates (AID 580;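 active = viability at or under a set limit in both replicates, limit being median viability minus 3 SD, cut at about 48% in these data, passing the limit was not always enough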;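 also: 100% = mean luminescence of untreated wells and 0% = no signal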). To be noted: H69AR lung tumor cells viability, ATP luminescence, 72 h; at 10 µM; stronger effect = lower value.
The nature of experiment [6]: reversal of MRP1-mediated doxorubicin resistance, pilot screen, H69AR cells, doxorubicin co-treatment (AID 601;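 active = viability loss from added drug above about 55%, and viability with drug at most 40%, in both replicates, limit read from the data, passing the limit was not always enough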). To be noted: CellTiter-Glo, 72 h, at 10 µM; for differential viability (reversal): stronger effect = higher value. In general terms: In ATP-based viability assays light output follows the ATP content of the culture.
The nature of experiment [7]: 384-well plate pilot, post-Golgi transport modulator project, inhibition of yeast transport mutant growth (AID 636; in the data active = inhibition above about 31%). Particulars: absorbance 615 nm, about 18 h, stronger effect = higher value.
Experiment [8] can be described thus: growth suppression of yeast trafficking mutant, preliminary HTS, modulators of trafficking downstream of Golgi apparatus project, 1536-format plate, OD 615 nm (AID 637; in the data active = inhibition above about 30%). To be noted: yeast transport mutant growth, absorbance 615 nm, 18 h; stronger effect = higher value.
Setting [9] is: H69AR cells + 2 uM doxorubicin, measured here: viability with 2 uM doxorubicin, stronger effect = lower value.
[10] abbreviates: H69AR cells, compound alone cytotoxicity.

Receptor tyrosine-protein kinase erbB-2 (Homo sapiens), sequence (P04626 whole entry, looked up): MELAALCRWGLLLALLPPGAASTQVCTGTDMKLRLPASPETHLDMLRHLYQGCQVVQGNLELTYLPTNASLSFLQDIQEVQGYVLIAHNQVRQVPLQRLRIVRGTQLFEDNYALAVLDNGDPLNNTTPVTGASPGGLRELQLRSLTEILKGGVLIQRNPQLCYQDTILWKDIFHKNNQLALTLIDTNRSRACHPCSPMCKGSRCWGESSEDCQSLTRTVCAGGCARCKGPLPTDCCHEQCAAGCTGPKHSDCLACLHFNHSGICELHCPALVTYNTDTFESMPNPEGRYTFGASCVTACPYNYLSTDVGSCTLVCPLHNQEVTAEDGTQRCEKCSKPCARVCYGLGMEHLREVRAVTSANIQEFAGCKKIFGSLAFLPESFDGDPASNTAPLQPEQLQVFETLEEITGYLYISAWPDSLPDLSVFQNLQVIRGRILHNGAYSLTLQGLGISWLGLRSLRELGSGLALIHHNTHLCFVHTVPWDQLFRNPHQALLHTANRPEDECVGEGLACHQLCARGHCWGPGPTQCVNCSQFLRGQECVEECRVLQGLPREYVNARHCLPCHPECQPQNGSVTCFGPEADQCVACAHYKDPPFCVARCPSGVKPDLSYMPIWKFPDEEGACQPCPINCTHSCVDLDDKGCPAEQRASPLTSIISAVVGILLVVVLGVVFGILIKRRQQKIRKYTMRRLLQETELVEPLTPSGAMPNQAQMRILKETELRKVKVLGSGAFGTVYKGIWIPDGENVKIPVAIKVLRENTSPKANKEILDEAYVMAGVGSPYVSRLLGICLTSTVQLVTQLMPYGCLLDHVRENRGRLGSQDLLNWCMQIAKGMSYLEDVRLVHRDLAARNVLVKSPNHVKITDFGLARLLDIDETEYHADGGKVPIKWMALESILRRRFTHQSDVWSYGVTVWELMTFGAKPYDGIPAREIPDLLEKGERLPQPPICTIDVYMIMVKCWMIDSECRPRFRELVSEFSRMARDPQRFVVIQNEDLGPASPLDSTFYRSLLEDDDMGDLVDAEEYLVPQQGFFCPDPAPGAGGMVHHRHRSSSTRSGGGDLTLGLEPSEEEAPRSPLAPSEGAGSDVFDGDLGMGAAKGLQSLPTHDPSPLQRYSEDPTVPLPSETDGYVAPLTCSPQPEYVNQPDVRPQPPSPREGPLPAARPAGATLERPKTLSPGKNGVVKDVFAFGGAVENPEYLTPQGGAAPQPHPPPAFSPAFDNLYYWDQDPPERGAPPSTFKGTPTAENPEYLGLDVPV

In general, viability refers to a read-out of living cells in per cent, often relative to untreated cells. As a reminder, the inhibition is the relative decrease from the control value, in per cent. Regarding `Cc1ccc2cc(CN(CC3CCCO3)S(=O)(=O)c3ccc4c(c3)OCCO4)c(=O)[nH]c2c1C` (stereo not given), the viability was 86.5% in experiment [1]; 86.5% (inactive) in experiment [3]; 84.1% (inactive) in experiment [4]; 86.1% (inactive) in experiment [5]; 82.9% in experiment [6] (setting [9]); 86.1% in experiment [6] (setting [10]). For the same compound, the Her2 level in experiment [2] was 80% (inactive). In experiment [6] (H69AR cells + 2 uM doxorubicin), the differential viability (reversal) was 3.25% (inactive). The figures for the inhibition in experiment [7] and in experiment [8] were -5.07% (inactive) and -6.03% (inactive), respectively.

For `COc1ccccc1NC(=O)C(O)C(O)C(=O)Nc1ccccc1OC` (stereo not given), the viability is 111% in experiment [1]; 111% (inactive) in experiment [3]; 116% (inactive) in experiment [4]; 96.1% (inactive) in experiment [5]; 92.1% in experiment [6] (setting [9]); 96.1% in experiment [6] (setting [10]). Also, the Her2 level in experiment [2] was 104% (inactive). Moreover, in experiment [6] (H69AR cells + 2 uM doxorubicin), the differential viability (reversal) is 4.04% (inactive). Also, the inhibition in experiment [7] was -7.43% (inactive); in experiment [8], -2.83% (inactive).

On to `COc1ccc2c(c1)[nH]c1c(=O)n(CC3CCCO3)cnc12` (stereo not given), for which the viability in experiment [1] is 86%; in experiment [3], 86% (inactive); in experiment [4], 97.2% (inactive); in experiment [5], 90.5% (inactive); in experiment [6] (setting [9]), 94.9%; in experiment [6] (setting [10]), 90.5%. The Her2 level in experiment [2] was 94% (inactive). Moreover, the differential viability (reversal) in experiment [6] (H69AR cells + 2 uM doxorubicin) was -4.4% (inactive). Further, the inhibition in experiment [7] was -3.42% (inactive); in experiment [8] it was -6.39% (inactive).

Regarding `Cc1nc(NC2=NCN(CC3CCCO3)CN2)nc2ccccc12` (stereo not given), the viability in experiment [1] is 98.5%; in experiment [3] it was 98.5% (inactive); in experiment [4], 86.2% (inactive); in experiment [5], 85.1% (inactive); in experiment [6] (setting [9]), 98.9%; in experiment [6] (setting [10]), 85.1%. Besides, the Her2 level in experiment [2] is 83% (inactive). Further, the differential viability (reversal) in experiment [6] (H69AR cells + 2 uM doxorubicin) was -13.8% (inactive). Further, the results for the inhibition in experiment [7] and in experiment [8] were -5.07% (inactive) and -3.81% (inactive), respectively.

`O=C(Nc1cccc(F)c1)c1cccc(S(=O)(=O)N2CCOCC2)c1`: the viability in experiment [1] was 107%; in experiment [3], 107% (inactive); in experiment [4], 92.8% (inactive); in experiment [5], 91.6% (inactive); in experiment [6] (setting [9]), 91%; in experiment [6] (setting [10]), 91.6%. Besides, in experiment [2], the Her2 level is 87% (inactive). Moreover, the differential viability (reversal) in experiment [6] (H69AR cells + 2 uM doxorubicin) is 0.615% (inactive). For the same compound, the inhibition in experiment [7] was -6.71% (inactive); in experiment [8], -5.71% (inactive).

As to `Cc1nc2ccc(N3C(=O)CCC3=O)cc2[nH]1`, the viability in experiment [1] was 100%; in experiment [3], 100% (inactive); in experiment [4] it was 97.6% (inactive); in experiment [5] it was 103% (inactive); in experiment [6] (setting [9]) it was 95.2%; in experiment [6] (setting [10]) it was 103%. Moreover, the Her2 level in experiment [2] is 101% (inactive). In addition, the differential viability (reversal) in experiment [6] (H69AR cells + 2 uM doxorubicin) is 7.96% (inactive). Moreover, the inhibition in experiment [7] was -5.07% (inactive); in experiment [8] it was -1.45% (inactive).

For the compound `COCCNc1oc(-c2ccc(C)cc2)nc1C#N`, the viability in experiment [1] is 102%; in experiment [3] it was 102% (inactive); in experiment [4] it was 113% (inactive); in experiment [5], 85.9% (inactive); in experiment [6] (setting [9]), 77.5%; in experiment [6] (setting [10]) it was 85.9%. Besides, the Her2 level in experiment [2] was 81% (inactive). In addition, the differential viability (reversal) in experiment [6] (H69AR cells + 2 uM doxorubicin) is 8.44% (inactive). The inhibition in experiment [7] was -4.46% (inactive); in experiment [8], 3.33% (inactive).

With `COc1cccc2cc(C(=O)C3=C(O)C(=O)N(CCCN4CCOCC4)C3c3ccncc3)oc12` (stereo not given), the viability in experiment [1] is 98%; in experiment [3], 98% (inactive); in experiment [4] it was 110% (inactive); in experiment [5] it was 96.8% (inactive); in experiment [6] (setting [9]), 99.6%; in experiment [6] (setting [10]) it was 96.8%. Besides, the Her2 level in experiment [2] was 142% (inactive). Further, the differential viability (reversal) in experiment [6] (H69AR cells + 2 uM doxorubicin) is -2.74% (inactive). Also, the inhibition in experiment [7] is -5.19% (inactive); in experiment [8] it was -5.5% (inactive).

Turning to `Cc1cc2c(=O)n(Cc3ccco3)c(SCC(=O)NCc3ccco3)nc2s1`, the viability was 100% in experiment [1]; 100% (inactive) in experiment [3]; 93.7% (inactive) in experiment [4]; 81.2% (inactive) in experiment [5]; 76.4% in experiment [6] (setting [9]); 81.2% in experiment [6] (setting [10]). Moreover, the Her2 level in experiment [2] is 88% (inactive). In addition, the differential viability (reversal) in experiment [6] (H69AR cells + 2 uM doxorubicin) is 4.87% (inactive). The inhibition in experiment [7] was -4% (inactive); in experiment [8], 1.9% (inactive).

Take `Cc1cc(C)nc(N2CCCC(C(=O)Nc3ccc4c(c3)OCO4)C2)n1` (stereo not given): the viability is 93% in experiment [1]; 93% (inactive) in experiment [3]; 96.9% (inactive) in experiment [4]; 98.5% (inactive) in experiment [5]; 89.6% in experiment [6] (setting [9]); 98.5% in experiment [6] (setting [10]). Besides, the Her2 level in experiment [2] is 104% (inactive). The differential viability (reversal) in experiment [6] (H69AR cells + 2 uM doxorubicin) is 8.88% (inactive). The inhibition in experiment [7] is -5.54% (inactive); in experiment [8], -12.3% (inactive).

`COc1cc(NC(=O)NC(C)(C(F)(F)F)C(F)(F)F)cc(OC)c1OC`: the viability in experiment [1] is 138%; in experiment [3] it was 138% (inactive); in experiment [4], 91.1% (inactive); in experiment [5], 99.5% (inactive); in experiment [6] (setting [9]), 102%; in experiment [6] (setting [10]) it was 99.5%. Further, in experiment [2], the Her2 level was 106% (inactive). Moreover, the differential viability (reversal) in experiment [6] (H69AR cells + 2 uM doxorubicin) was -2.39% (inactive). Besides, the inhibition in experiment [7] is -4.08% (inactive); in experiment [8], 11.3% (inactive).

`COc1ccccc1C(=O)N1CCN(C(=O)c2ccncc2)CC1`: the viability was 122% in experiment [1]; 122% (inactive) in experiment [3]; 88.6% (inactive) in experiment [4]; 103% (inactive) in experiment [5]; 89.2% in experiment [6] (setting [9]); 103% in experiment [6] (setting [10]). Moreover, the Her2 level in experiment [2] is 106% (inactive). The differential viability (reversal) in experiment [6] (H69AR cells + 2 uM doxorubicin) was 13.7% (inactive). The inhibition in experiment [7] was -3.73% (inactive); in experiment [8], 4.35% (inactive).

As to `CSCCC(NS(=O)(=O)c1ccc2c(c1)oc(=O)n2C)C(=O)NC1CCCCC1` (stereo not given), the viability in experiment [1] was 91%; in experiment [3] it was 91% (inactive); in experiment [4], 87.4% (inactive); in experiment [5], 103% (inactive); in experiment [6] (setting [9]) it was 90.1%; in experiment [6] (setting [10]) it was 103%. For the same compound, the Her2 level in experiment [2] is 110% (inactive). Moreover, the differential viability (reversal) in experiment [6] (H69AR cells + 2 uM doxorubicin) was 12.6% (inactive). The inhibition in experiment [7] is 0.9% (inactive); in experiment [8], -3.17% (inactive).

On to `COC(=O)c1[nH]c2ccccc2c1NC(=O)CN1CCC(C(N)=O)(N2CCCCC2)CC1`, for which the viability is 96% in experiment [1]; 96% (inactive) in experiment [3]; 101% (inactive) in experiment [4]; 93.2% (inactive) in experiment [5]; 87.8% in experiment [6] (setting [9]); 93.2% in experiment [6] (setting [10]). The Her2 level in experiment [2] was 97.5% (inactive). Further, the differential viability (reversal) in experiment [6] (H69AR cells + 2 uM doxorubicin) was 5.43% (inactive). For the same compound, the values for the inhibition in experiment [7] and in experiment [8] were 1.58% (inactive) and 0.49% (inactive), respectively.
